Screening data (PubChem)
SUMO1 PPI mod: alters human SUMO1 binding to SIM partners | P63165 | SUMO1 binding to a labelled peptide, TR-FRET, 1 h | inhibition, % at 20 µM | hit rate 0.33% among 360,000; in the data active = inhibition above about 37%
Target sequence (P63165 whole entry, looked up): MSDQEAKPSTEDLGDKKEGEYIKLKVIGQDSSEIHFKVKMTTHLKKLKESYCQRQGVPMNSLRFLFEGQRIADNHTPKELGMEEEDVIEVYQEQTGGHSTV
Scp-1 inhibitor: Scp-1 (human) phosphatase inhibition | Q9GZU7 | Recombinant Scp1, phosphopeptide, malachite green phosphate absorbance | inhibition, % at 20 µM | hit rate 0.88% among 340,000 | AID 493091;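 active = inhibition above about 50% at 20 µM, limit read from the data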;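 note: plate controls were DMSO wells with enzyme for no effect and wells lacking enzyme for full effect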
Target sequence (Q9GZU7 76-261 limits assumed): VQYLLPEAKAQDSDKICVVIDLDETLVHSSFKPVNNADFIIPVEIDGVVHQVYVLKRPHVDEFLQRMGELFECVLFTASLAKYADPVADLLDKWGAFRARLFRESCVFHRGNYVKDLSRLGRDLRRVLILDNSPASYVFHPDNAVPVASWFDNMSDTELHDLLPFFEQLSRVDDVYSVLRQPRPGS
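Material: truncated SCP-1 phosphatase (76-261aa) / Buffer or medium: 50 mM Tris acetate pH 5.5, 0.005% Tween-20, 10 mM MgCl2 / Compound dosing: one concentration, 20 µM, with 1.0% DMSO / Incubation: 45 min room-temperature reaction, 5 min colour, 30 min stabiliser / Detection: colorimetric free-phosphate detection, absorbance 630 nm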
DNMT1 inh: DNMT1 (human) enzyme inhibition; P26358; inhibition (reported as % activation of signal), % at 10 µM; hit rate 0.83% among 360,000; AID 588458; DNMT1 molecular beacon, Hinp1I cleavage, fluorescence; in the data active = inhibition above about 50%
STEP block: inhibitors of human striatal-enriched phosphatase STEP | P54829 | recombinant STEP, OMFP fluorogenic substrate, fluorescence | inhibition, % at 20 µM | hit rate 0.25% among 360,000 | AID 588621;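 active = inhibition at 20 µM, scaled per plate between control wells, above about 37%, limit read from the data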;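 note: 0% = DMSO with enzyme and substrate and 100% = substrate only without enzyme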
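System: STEP phosphatase, cell-free reaction; Buffer or medium: Bis-Tris pH 6.0 buffer with DTT, detergent; Incubation: 20 min at room temperature, dark; Measured by: fluorescence, 480/540 nm.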
LMPTP block: LMPTP (human) inhibition; P24666; recombinant LMPTP-A, OMFP fluorogenic substrate, fluorescence intensity; inhibition, % at 20 µM; hit rate 0.22% among 360,000; AID 651560;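 active = compounds that cut the enzyme signal by at least half of the control window in the single-dose screen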;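 note: plate controls were DMSO wells with enzyme plus substrate for no effect and substrate without enzyme for full effect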
Target sequence (P24666 whole entry, looked up): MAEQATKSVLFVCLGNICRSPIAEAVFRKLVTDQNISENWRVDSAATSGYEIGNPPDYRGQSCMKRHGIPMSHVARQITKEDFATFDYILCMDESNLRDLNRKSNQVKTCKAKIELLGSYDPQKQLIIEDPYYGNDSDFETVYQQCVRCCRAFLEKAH
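Test system – LMPTP-A phosphatase enzyme · Quantity – 0.625 nM LMPTP-A final · Reagent – OMFP substrate, 400 µM final · Dosing – one test concentration per compound, 20 µM, with 3% DMSO overall · Timing – 50 min enzyme reaction at room temperature, protected from light · Detection – fluorescence intensity · Controls – substrate-only low control, DMSO enzyme-plus-substrate high control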
Starred values were filed as active, the others as inactive; x = not tested or not shown. Sampled rows, rich in hits. Any-hit rate of the full collection: about 1.7%.

SMILES | SUMO1 PPI mod | Scp-1 inhibitor | DNMT1 inh | STEP block | LMPTP block
O=C(O)c1cccc(-n2sc3ccccc3c2=O)c1 | 7 | 88* | 14 | 4 | -3
CC1=NOC(=O)/C1=C\c1ccc(-c2ccccc2Br)o1 | 30 | -3 | 52* | 3 | 5
c1ccc(-c2nc(NC3CCCC3)c3ccccc3n2)cc1 | 1 | -1 | 1 | -4 | 62*
CC[C@@H](C)C(N)c1cn([C@@H](CCC(=O)O)C(=O)N2CCNCC2)nn1 (some centres undefined) | -3 | 2 | 3 | 1 | -5
COC(=O)[C@]12CCCCC=C1N(Cc1cccc3ccccc13)C(=O)[C@H](CC(=O)NCC13CC4CC(CC(C4)C1)C3)C2 | 4 | x | x | x | 4
COc1ccc(C(=O)NCCN(C)C)c2nc3ccccc3cc12 | -20 | 0 | 56* | -3 | 0
COc1ccc(F)cc1-c1cc(C(=O)Nc2ccc(NC(C)=O)cc2)[nH]n1 | 5 | x | 2 | -3 | 0
CCc1nn(CC(=O)NC2CCN(Cc3ccccc3)CC2)c(=O)c2cc3cc(F)ccc3n12 | -15 | -5 | 30 | -2 | 0
CC(CC(=O)c1cccs1)CC(=O)c1cccs1 | -1 | -10 | 6 | 2 | 1
CC(=O)Nc1cc(-c2ccc(C(=O)NC3CC3)cc2)cn2c(-c3cccc(C(F)(F)F)c3)cnc12 | -8 | x | -21 | -1 | 2
O=C(O)[C@@H]1[C@H]2C[C@H]3c4[nH]c5ccccc5c4CCN3C[C@@H]2CC[C@@H]1O | 25 | -9 | 21 | -2 | 60*
O=C(O)CN1C(=O)/C(=C/c2ccc(N3CCCCC3)o2)SC1=S | -12 | 45 | 18 | 32 | 0
CC(=O)Nc1ccc(-c2ccnc3c2CC(C(=O)Nc2cccc(OC(F)(F)F)c2)O3)cc1 (centres undefined) | -4 | x | -14 | 3 | 4
O=C(NCc1ccccc1C(F)(F)F)c1cccc2c1C(=O)c1ccc(N3CCC(N4CCCCC4)CC3)cc1S2(=O)=O | 50* | x | -6 | -5 | 16
Cc1coc2c1C(=O)C(=O)c1c-2ccc2c1CCCC2(C)C | 9 | -4 | 52* | 3 | 9
CSc1cccc(NC(=S)NC(=O)CCc2ccccc2)c1 | 38* | -20 | -1 | 4 | 3
COc1ccc2nc(C)cc(N/N=C/c3ccccc3)c2c1 | -48 | 0 | 67* | 2 | 7
O=C(CSC(=S)N1CCCCC1)Nc1nc(-c2ccccc2)c(-c2ccccc2)o1 | 51* | 1 | 4 | 3 | 3
COc1ccc(/C=N/NC(=O)CCn2cnc(-c3ccccc3)c2-c2ccccc2)cc1 | 0 | 1 | -5 | 118* | 1
COc1ccc(CC(C)NCC(O)c2ccc(O)c(NC=O)c2)cc1 (centres undefined) | 4 | -6 | 4 | 2 | -2
CCCCCCc1cc2cc(C(=O)Nc3ccccc3OC)c(=O)oc2cc1O | 2 | -4 | 34 | -5 | -3
O=C(Nc1cccc(Cl)c1)c1cccc(Oc2ccc([N+](=O)[O-])cc2Cl)c1 | -3 | -5 | -8 | -2 | 2
COC(=O)c1ccc2nc(-c3cccc(Br)c3)c(Cc3ccccc3)n2c1 | -3 | x | x | x | 6
O=P(O)(Cc1ccccc1)c1ccccc1 | -2 | x | 6 | -2 | -3
O=C(CCCCCNC(=O)c1ccccc1)N/N=C/c1ccccc1O | 2 | -8 | 2 | -3 | -2
COc1ccc(Cc2nnc(NC(=O)Cc3cccs3)s2)cc1OC | 12 | 70* | 75* | 9 | 17
COC(=O)c1c(Sc2ccccc2)c2ccccc2n1C | 3 | 61* | 4 | -2 | 0
